In the library only some 4.1% were active in any assay of this set; here they are far more common.
NF-kB neuron act – compounds increasing NF-kB expression in human neuronal cells | NF-kB reporter expression; hits give high values | fold change at 12.5 µM | 190,000 compounds, 1.6% hits; in the data active means fold change above about 3.3
APP 5'UTR act – APP 5'UTR luciferase reporter activation | SH-SY5Y APP 5'UTR luciferase reporter, luminescence; zero percent = DMSO vehicle wells | activation, % at 2 µM | 190,000 compounds, 1% hits | AID 1276;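 active means activation above a set limit, based on mean plus 3 SD of controls, cut at about 140% in these data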
FLuc inh counter – inhibits firefly luciferase, flagging false hits in luciferase inhibition screens; inhibition, % at 10 µM; 200,000 compounds, 1.5% hits; P08659; ATPLite firefly luciferase biochemical luminescence, 10 min; AID 1006;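 active means inhibition above about 50% when tested at 10 µM, limit read from the data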
Target sequence (P08659 whole entry, looked up): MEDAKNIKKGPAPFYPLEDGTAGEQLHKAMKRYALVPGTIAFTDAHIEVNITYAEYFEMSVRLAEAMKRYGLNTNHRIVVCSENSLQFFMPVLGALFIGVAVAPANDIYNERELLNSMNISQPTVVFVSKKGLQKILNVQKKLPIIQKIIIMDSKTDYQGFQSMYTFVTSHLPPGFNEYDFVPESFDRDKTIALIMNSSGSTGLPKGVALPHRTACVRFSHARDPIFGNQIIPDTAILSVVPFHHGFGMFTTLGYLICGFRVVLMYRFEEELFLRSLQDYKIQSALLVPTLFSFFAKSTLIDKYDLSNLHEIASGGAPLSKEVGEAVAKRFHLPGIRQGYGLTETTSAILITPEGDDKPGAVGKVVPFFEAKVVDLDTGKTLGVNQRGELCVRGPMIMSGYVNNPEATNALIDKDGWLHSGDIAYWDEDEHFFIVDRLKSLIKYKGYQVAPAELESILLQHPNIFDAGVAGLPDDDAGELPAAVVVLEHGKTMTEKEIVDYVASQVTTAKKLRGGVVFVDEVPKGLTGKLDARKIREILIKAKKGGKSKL
FLuc stim CS – affects firefly luciferase, flagging false hits in luciferase stimulation screens; ATPlite luciferase biochemical, luminescence, 10 min; 0 = ATP-free wells, 1 = DMSO control; activation factor at 10 µM; 200,000 tested, under 10 active;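 active means luciferase activation factor, scaled between plate controls, of at least 2 with compound at 10 µM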
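Material: luciferase plus luciferin reagent, cell-free. Medium: PBS buffer for ATP. Also added: ATP substrate, dispensed from a 10.24 µM working solution in PBS. Doses: test compounds dosed from 2 mM stocks in 100% DMSO. Incubation: 10 min post-reagent at room temperature. Technique: light output (luminescence). Read-out basis: luminescence gain marking luciferase activators.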
STAT1 act – STAT1 signaling activation | NIH 3T3 STAT1-luciferase reporter, IFN-gamma, luminescence; 100% = IFN-gamma alone, no compound | activation (% of control), % at 5.5 µM | 200,000 compounds, 2.6% hits | AID 932;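 active means activation above the screen-wide mean activation plus 3 SD, cut at about 130% in these data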
Hits are given with their value; – = inactive; · = no result given.

SMILES | NF-kB neuron act | APP 5'UTR act | FLuc inh counter | FLuc stim CS | STAT1 act
COc1ccc(-c2nc(CSCC(=O)N3CCc4ccccc43)c(C)o2)cc1OC | – | – | – | – | –
Oc1c(C(Nc2ccccn2)c2ccccn2)ccc2cccnc12 (stereo not drawn) | 7 | – | – | – | –
CN(C(=O)c1cccc(Nc2ccc(-c3ccc4c(c3)OCCO4)nn2)c1)C1CCCCC1 | – | – | 77 | – | –
Cc1ccc(OCC(=O)N/N=C\c2ccc(O)cc2)c([N+](=O)[O-])c1 | – | – | – | – | –
CCOc1cc(OCC)cc(C(=O)Nc2cccnc2)c1 | – | – | – | – | –
COc1ccc(CNC(=O)c2c(C)nc3ccccn23)cc1 | – | – | – | – | –
O=C(Cc1ccccc1)N1CCC(c2nc(-c3ccc(F)cc3)no2)CC1 | – | – | – | – | –
Cc1ccnc(NC(=S)NC(=O)c2ccco2)c1 | 4.7 | 149 | 61 | – | 130
CC(C)CCNC(=O)c1ccc(-c2ccccc2)cc1 | – | – | – | – | 132
O=C(Nc1ccc(Cl)cn1)c1ccc([N+](=O)[O-])o1 | 5.9 | – | – | – | –
CCOc1ccc(C2=Nn3c(nnc3-c3ccccc3OC)SC2)cc1 | – | – | – | – | –
O=C(c1ccco1)N1CCN(C(=O)N2c3ccccc3Sc3ccccc32)CC1 | 4.7 | – | – | – | –
Cc1ccccc1OCC(=O)Nc1cccc(C(=O)O)c1 | 9 | – | 59 | – | –
COc1ccc(C2=NN(C(=O)CCC(=O)O)C(c3cccs3)C2)cc1 (stereo not drawn) | – | – | – | – | –
CC(Oc1ccc(Cl)cc1Cl)C(=O)N(C)c1ccccc1 (stereo not drawn) | – | – | – | – | –
CCn1cc(SCC(=O)NCc2ccc3c(c2)OCO3)c2ccccc21 | – | – | – | – | –
Cc1ccc(NC(=O)Cn2nnc(C(=O)Nc3ccc(C)c(C)c3)c2N)cc1 | – | – | – | – | –
c1ccc(CCc2nc(-c3ccccc3)no2)cc1 | – | – | – | – | 134
CN(c1ccc(OCC(=O)OCC(=O)NC2CCCC2)cc1)S(=O)(=O)c1ccc2ccccc2c1 | – | – | – | – | –
O=C(N/C=C/c1ccccc1)Nc1ccc(Cl)cc1 | – | – | – | – | 141
CC(C)N=c1scc(-c2ccco2)n1/N=C/c1ccc(O)c(O)c1 | 9.6 | – | – | – | –
O=C1C(=Cc2cccs2)C(=O)c2ccccc21 | – | – | 53 | – | –
c1ccc2nc(-c3nc4ccccc4[nH]3)ccc2c1 | 4.2 | 192 | 94 | – | –
O=C(Nc1ccc2c(c1)C(=O)N(CC1CCCO1)C2=O)c1cccc(Br)c1 (stereo not drawn) | – | – | – | – | –
CCc1cc2cc3c(cc2nc1SCC(=O)Nc1nnc(C)s1)OCCO3 | – | – | – | – | –
SMILES | NF-kB neuron act | APP 5'UTR act | FLuc inh counter | FLuc stim CS | STAT1 act
COc1ccccc1CNC(=O)CSc1ccc(C(=O)Nc2ccccc2OC)cc1[N+](=O)[O-] | – | – | – | – | –
COC(=O)c1ccc(-c2nc(-c3ccc(Br)o3)no2)cc1 | – | – | – | – | –
O=C1CC(/C=C/c2cccnc2)=Nc2ccccc2N1 | – | – | – | – | –
Cc1cccc(NC(=S)NNC(=O)c2csc3c2CCCC3)c1 | – | – | 57 | – | –
N#C/C(=C\c1ccc(OCc2ccccc2)cc1)C(N)=O | – | – | – | – | 130.1
CC1=NC(=O)C(N=Nc2cccc(C(=O)O)c2)N1c1ccccc1 (stereo not drawn) | 9.5 | – | 54 | – | –
O=C(Nc1ccc2c(c1)OCO2)c1cnc2n(c1=O)CCS2 | – | – | – | – | –
COc1ccc(NC(=O)c2cccc(OS(=O)(=O)N(C)C)c2)cc1 | 4.75 | 156.6 | 53.6 | – | –
Cc1ccn2cc(C(=O)Nc3ccccc3N3CCOCC3)nc2c1 | – | – | – | – | –
CCCCC(O)(CCCC)C(=O)NN(C(=O)OCC)c1ccccc1 | – | – | – | – | –
CC(=O)c1ccc(NC(=O)CSCCO)cc1 | – | – | – | – | –
CC1=CCC(Cc2nc3ccccc3o2)C1(C)C (stereo not drawn) | – | – | – | – | –
CC(=C/c1ccc(C(C)C)cc1)/C=N/NC(=O)Cn1nc(C)cc1C | – | – | – | – | –
N/C(=N\OC(=O)c1cccc(Br)c1)c1ccccc1 | 5.3 | – | 90 | – | –
Cc1cc(C)nc(SCc2cnc(C)nc2N)n1 | – | – | – | – | –
Cc1ccc(C(=O)/C=C2\NCCNC2=O)cc1 | 5.03 | – | 66.7 | – | 131.2
O=[N+]([O-])c1cccnc1NCCNc1ncc(C(F)(F)F)cc1Cl | – | – | – | – | 137
Brc1c(CSc2nc3ccccc3s2)nc2ncccn12 | 4.5 | – | – | – | 133
Cc1ccn2cc(C(=O)Nc3ccc4c(c3)OCCO4)nc2c1 | – | 143 | 73 | – | 150
CC1(C)Cc2ccccc2C(Nn2cnnc2)=N1 | – | – | – | – | –
COc1ccc(C(=O)/C=C/N(C)C)cc1OC | – | – | – | – | –
Cc1ccc(S(=O)(=O)/C(C#N)=C/c2c(N3CCOCC3)nc3ccccn3c2=O)cc1 | – | – | – | – | –
Cc1cc(NC(=O)c2cccc(Oc3ccccc3)c2)n[nH]1 | – | – | 71 | – | –
Cc1ccc(NC(=S)NCc2ccc3c(c2)OCO3)cc1C | – | – | – | – | –
O=C(/C=C/c1ccc(Cl)cc1Cl)c1ccc[nH]1 | – | – | 52 | – | –
SMILES | NF-kB neuron act | APP 5'UTR act | FLuc inh counter | FLuc stim CS | STAT1 act
Cc1ccc(NC(=O)c2ccc(OCC3CCCO3)cc2)cc1 (stereo not drawn) | 3.4 | – | 53 | – | 136
O=C(Nc1ccc(Cl)cn1)c1ccccc1F | – | 183 | – | – | 133
O=C1CC(c2ccccc2)Cc2nc(N3CCc4ccccc43)ncc21 (stereo not drawn) | · | – | · | · | –
CN(CC(=O)Nn1cnnc1)S(=O)(=O)c1cc(Cl)ccc1Cl | – | – | – | – | –
CC(C)c1nnc(NC(=O)CCCC(=O)O)s1 | – | – | – | – | –
Nc1nn(-c2cccc(F)n2)cc1-c1ccc(Cl)cc1 | 12 | 251 | 57 | – | –
Cc1cc(C)cc(C(=O)O/N=C(\N)c2ccc(Br)cc2)c1 | – | – | – | – | –
Cc1[nH]n(-c2ccccc2)c(=O)c1C(=O)c1ccc([N+](=O)[O-])cc1 | – | – | – | – | –
CC1CCN(c2nc3ccc(C(=O)O)cc3s2)CC1 | 6.7 | – | 58 | – | –
COc1cc(/C=N/NC(=O)c2cc(-c3c(C)nn(-c4ccccc4)c3C)n[nH]2)ccc1O | – | – | – | – | 209
Cc1ccc(NC2=C(N3CCOCC3)C(=O)c3ccccc3C2=O)cc1 | – | 151 | 56 | – | –
CCOC(=O)C(/C=N/c1cc(C)nn1-c1ccccc1)=C(\C)O | – | · | – | – | –
CC(=O)Cc1nsc(Nc2ccc3c(c2)OCCO3)n1 | – | – | – | – | 148
Cc1ccc(S(=O)(=O)CC(=O)NC2CC2)cc1 | – | – | – | – | –
COc1ccc(/C=N/Nc2nc3ccccc3s2)cc1O | 4.6 | 136 | 83 | – | –

High-throughput results as filed in PubChem BioAssay.
